Values after ≈ are worked out from the molar mass of the structure shown. Active and inactive are the calls of the source. No cut-off for these calls is given here.
Assays:
Actinomyces viscosus [1] = assay: Minimum inhibitory concentration against Actinomyces viscosus; assay type: functional
Method in brief: (§1)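 Tube dilution in trypticase soy broth, threefold dilutions from 1000 to 0.1 μg/mL. Stocks were 1 mg/100 μL in EtOH or Me₂SO. The inoculum was 50 μL of 10⁸ cfu/mL log-phase A. viscosus M100-2000, incubated aerobically at 37 °C. MIC was read visually at 24 h.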

Actinomyces viscosus [2] = assay: Minimum inhibitory concentration against Actinomyces viscosus M100-2000; NE is Not Effective; assay type: functional, organism-based; method in brief: as §1
[3] = Dissociation constant of the compound; assay type: physicochemical
Method in brief: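 Spectroscopic pKa in 0.01 M phosphate buffers without cosolvent, below 10⁻⁴ M. Only pH values giving >60% ionization were used. The analytical wavelength was the longest λmax at pH 12 (260–370 nm). The value is the average of triplicate determinations.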

Actinomyces viscosus [4] = assay: Compound was tested against Actinomyces viscosus; assay type: functional
[5] = Partition coefficient (logD); assay type: physicochemical; conditions: octanol/water
Method in brief: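 logD calculated at pH 7.2 as log D = log P + log[1/(1 + 10^(pH−pKa))], using the calculated log P and spectroscopic pKa.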

[6] = Partition coefficient (logP); assay type: physicochemical; conditions: octanol/water
Method in brief: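 log P calculated, not measured: 3.27 for salicylanilide plus π of the 4'-substituent plus π of R' (phenolic hydrophobicity substituent constants).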

Streptococcus mutans [7] = assay: The compound was tested for it's inhibitory activity against Streptococcus mutans; assay type: functional, organism-based
Actinomyces viscosus [8] = assay: Compound was tested for it's inhibitory activity against Actinomyces viscosus M100-2000; assay type: functional, organism-based
Streptococcus mutans [9] = assay: Maximum percentage inhibition against Streptococcus mutans at a concentration of 0.2% w/v; assay type: functional
Method in brief: (§2)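 Bovine enamel slabs (4 × 8 mm) were autoclaved in PBS pH 7.5, coated with human saliva (1 h, 37 °C), dipped in drug solution at the stated w/v for 2 min, then rinsed. They were incubated 24 h at 37 °C in 1% sucrose-supplemented medium inoculated with the plaque-forming organism. Tooth-adherent, glass-adherent and nonadherent fractions were read by OD540. Water-dipped slabs served as controls. Run in triplicate.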

Actinomyces viscosus [10] = assay: Maximum percentage inhibition against Actinomyces viscosus M-100-2000 at a concentration of 0.2% w/v
Actinomyces viscosus [11] = assay: Maximum percentage inhibition against Actinomyces viscosus 6715-13WT at a concentration of 0.1% w/v; assay type: functional; conditions: in the assay text read “M-100-2000” for “6715-13WT”; method in brief: as §2
Streptococcus mutans [12] = assay: Maximum percentage inhibition against Streptococcus mutans at a concentration of 0.1% w/v; assay type: functional; method in brief: as §2

Row | MIC (Actinomyces viscosus [1]) | pKa [3] | Log 1/MIC (Actinomyces viscosus [4]) | logD [5] | logP [6] | Structure (SMILES) | further results
1 | 0.5 µg/mL (≈ 0.964 µM) |  |  |  |  | CCCCCCCCCCCCCCS(=O)(=O)c1ccc(O)c(C(=O)Nc2ccc([N+](=O)[O-])cc2)c1 | 
2 | 0.1 µg/mL (≈ 0.195 µM) |  |  |  |  | CCCCCCCCCCCCS(=O)(=O)c1ccc(O)c(C(=O)Nc2cccc(C(F)(F)F)c2)c1 | 
3 |  |  |  |  |  | CCCCCCCCCCCCCCS(=O)(=O)c1ccc(O)c(C(=O)Nc2ccc(C(F)(F)F)cc2)c1 | MIC (Actinomyces viscosus [2]): inactive
4 | 20 µg/mL (≈ 48.5 µM) | 5.2 | 4.31 | 2.48 | 4.12 | CCCCS(=O)(=O)c1ccc(O)c(C(=O)Nc2ccc(Br)cc2)c1 | 
5 | ≥ 1000 µg/mL |  |  |  |  | CS(=O)(=O)c1ccc(O)c(C(=O)Nc2ccccc2)c1 | 
6 | 1 µg/mL (≈ 2.3 µM) |  |  |  |  | CCCCCCCCS(=O)(=O)c1ccc(O)c(C(=O)Nc2ccc([N+](=O)[O-])cc2)c1 | 
7 | 0.5 µg/mL (≈ 1.08 µM) |  |  |  |  | CCCCCCCCCCS(=O)(=O)c1ccc(O)c(C(=O)Nc2ccc([N+](=O)[O-])cc2)c1 | IC50 (Streptococcus mutans [7]): 190 µM; IC50 (Actinomyces viscosus [8]): 230 µM; inhibition at 0.2 % strength (Streptococcus mutans [9]): 80%; inhibition at 0.2 % strength (Actinomyces viscosus [10]): 93%
8 | ≥ 1000 µg/mL |  |  |  |  | CS(=O)(=O)c1ccc(O)c(C(=O)Nc2ccc(Br)cc2)c1 | 
9 | 0.5 µg/mL (≈ 1.01 µM) | 5.2 | 6 | 5.36 | 7.36 | CCCCCCCCCCS(=O)(=O)c1ccc(O)c(C(=O)Nc2ccc(Br)cc2)c1 | 
10 | 0.5 µg/mL (≈ 1.03 µM) |  |  |  |  | CCCCCCCCCCS(=O)(=O)c1ccc(O)c(C(=O)Nc2cccc(C(F)(F)F)c2)c1 | IC50 (Streptococcus mutans [7]): 2300 µM; IC50 (Actinomyces viscosus [8]): 680 µM; inhibition at 0.1 % strength (Actinomyces viscosus [11]): 83%; inhibition at 0.1 % strength (Streptococcus mutans [12]): 47%
11 | 1000 µg/mL (≈ 2100 µM) |  |  |  |  | CCCCCCCCCCCCS(=O)(=O)c1ccc(O)c(C(=O)Nc2ccc(OC)cc2)c1 | 
12 | 5 µg/mL (≈ 11.6 µM) | 6.2 | 4.94 | 4.18 | 5.22 | CCCCCCS(=O)(=O)c1ccc(O)c(C(=O)Nc2ccc(C(F)(F)F)cc2)c1 | 
13 | 0.5 µg/mL (≈ 0.953 µM) | 5.2 | 6.02 | 6.49 | 8.44 | CCCCCCCCCCCCS(=O)(=O)c1ccc(O)c(C(=O)Nc2ccc(Br)cc2)c1 | 
14 | 0.5 µg/mL (≈ 1.02 µM) |  |  |  |  | CCCCCCCCCCCCS(=O)(=O)c1ccc(O)c(C(=O)Nc2ccc([N+](=O)[O-])cc2)c1 | 
15 | 0.05 µg/mL (≈ 0.0973 µM) | 6.2 | 7.01 | 7.42 | 8.46 | CCCCCCCCCCCCS(=O)(=O)c1ccc(O)c(C(=O)Nc2ccc(C(F)(F)F)cc2)c1 | 
16 | 20 µg/mL (≈ 49.8 µM) | 6.2 | 4.31 | 3.1 | 4.14 | CCCCS(=O)(=O)c1ccc(O)c(C(=O)Nc2ccc(C(F)(F)F)cc2)c1 | 
17 | 1 µg/mL (≈ 2.12 µM) |  |  |  |  | CCCCCCCCCCCCS(=O)(=O)c1ccc(O)c(C(=O)Nc2ccc(C#N)cc2)c1 | 
18 |  |  |  |  |  | CCCCCCCCCCCCCCS(=O)(=O)c1ccc(O)c(C(=O)Nc2cccc(C(F)(F)F)c2)c1 | MIC (Actinomyces viscosus [2]): inactive
19 | 5 µg/mL (≈ 11.4 µM) | 5.2 | 4.94 | 3.2 | 5.2 | CCCCCCS(=O)(=O)c1ccc(O)c(C(=O)Nc2ccc(Br)cc2)c1 | 
20 | 1000 µg/mL (≈ 2780 µM) | 6.2 | 2.56 | 1.48 | 2.52 | CS(=O)(=O)c1ccc(O)c(C(=O)Nc2ccc(C(F)(F)F)cc2)c1 | 
21 | 0.1 µg/mL (≈ 0.206 µM) | 6.2 | 6.69 | 6.34 | 7.38 | CCCCCCCCCCS(=O)(=O)c1ccc(O)c(C(=O)Nc2ccc(C(F)(F)F)cc2)c1 | IC50 (Streptococcus mutans [7]): 1900 µM; IC50 (Actinomyces viscosus [8]): 90 µM; inhibition at 0.2 % strength (Streptococcus mutans [9]): 76%; inhibition at 0.2 % strength (Actinomyces viscosus [10]): 95%
22 | 0.5 µg/mL (≈ 1.09 µM) | 6.2 | 5.96 | 5.26 | 6.3 | CCCCCCCCS(=O)(=O)c1ccc(O)c(C(=O)Nc2ccc(C(F)(F)F)cc2)c1 | 

Row | Structure (SMILES) | MIC (Actinomyces viscosus [1]) | pKa [3] | Log 1/MIC (Actinomyces viscosus [4]) | logD [5] | logP [6] | further results
23 | O=C(Nc1ccc(Br)cc1)c1cc(Br)cc(Br)c1O [TRIBROMSALAN] | 0.5 µg/mL (≈ 1.11 µM) |  |  |  |  | IC50 (Streptococcus mutans [7]): 1200 µM; IC50 (Actinomyces viscosus [8]): 880 µM; inhibition at 0.2 % strength (Streptococcus mutans [9]): 46%; inhibition at 0.2 % strength (Actinomyces viscosus [10]): 53%

— ChEMBL document CHEMBL1123206, “5-(Alkylsulfonyl)salicylanilides as potential dental antiplaque agents” (J Med Chem, 1986)
